The values that follow come from ChEMBL document CHEMBL4229499, “Development of novel silanol-based human pregnane X receptor (PXR) agonists with improved receptor selectivity” (Bioorg Med Chem, 2018).

pEC50, pIC50: −log10 of the molar value. A value given as a limit tells only on which side of the number the result lay.

Data set [1] can be described thus: Octanol/water partition co-efficient, log P of the compound by HPLC method. It counts as physicochemical.
In data set [2] the target is T1, Nuclear receptor ROR-gamma (Homo sapiens, UniProt P51449).
T1 sequence (P51449 whole entry): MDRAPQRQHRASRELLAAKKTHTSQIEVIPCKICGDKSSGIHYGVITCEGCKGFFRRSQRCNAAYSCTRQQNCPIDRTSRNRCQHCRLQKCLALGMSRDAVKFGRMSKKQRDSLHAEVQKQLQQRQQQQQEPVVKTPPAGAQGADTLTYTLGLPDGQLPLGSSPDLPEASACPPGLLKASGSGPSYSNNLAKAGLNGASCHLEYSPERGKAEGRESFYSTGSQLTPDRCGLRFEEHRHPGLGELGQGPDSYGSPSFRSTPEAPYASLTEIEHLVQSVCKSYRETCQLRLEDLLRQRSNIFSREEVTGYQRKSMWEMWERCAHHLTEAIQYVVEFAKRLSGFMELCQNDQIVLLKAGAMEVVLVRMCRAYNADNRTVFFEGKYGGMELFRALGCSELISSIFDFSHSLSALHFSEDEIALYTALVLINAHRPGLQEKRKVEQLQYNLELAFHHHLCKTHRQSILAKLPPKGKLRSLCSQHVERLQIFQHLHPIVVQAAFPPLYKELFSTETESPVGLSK
In words: Inhibition of human RORgamma1 expressed in HEK293 cells after 24 hrs by luciferase reporter gene assay. The conditions noted are these: for IC50: hek293; for pIC50: read-out: IC50. The class given is cell-based.

In data set [3] the target is T2, Nuclear receptor ROR-alpha (Homo sapiens, UniProt P35398).
T2 sequence (P35398 whole entry): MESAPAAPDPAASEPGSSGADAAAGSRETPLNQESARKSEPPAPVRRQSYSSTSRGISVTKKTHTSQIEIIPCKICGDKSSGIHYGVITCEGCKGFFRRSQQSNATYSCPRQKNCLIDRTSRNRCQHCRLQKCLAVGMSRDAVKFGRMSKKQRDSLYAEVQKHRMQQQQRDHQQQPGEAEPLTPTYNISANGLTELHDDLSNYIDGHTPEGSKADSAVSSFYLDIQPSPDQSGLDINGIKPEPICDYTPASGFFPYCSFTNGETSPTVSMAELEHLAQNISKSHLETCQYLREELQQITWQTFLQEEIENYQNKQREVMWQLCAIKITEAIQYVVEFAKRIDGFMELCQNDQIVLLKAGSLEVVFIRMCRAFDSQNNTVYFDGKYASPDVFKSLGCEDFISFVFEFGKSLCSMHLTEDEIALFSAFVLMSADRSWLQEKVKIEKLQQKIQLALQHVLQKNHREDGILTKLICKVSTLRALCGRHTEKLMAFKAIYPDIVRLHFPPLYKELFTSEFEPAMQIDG
Briefly: Inhibition of human RORalpha1 expressed in HEK293 cells after 24 hrs by luciferase reporter gene assay. The class given is cell-based. Conditions: for IC50: hek293; for pIC50: read-out: IC50; call rule not given here.

The target of data set [4] is T3, Nuclear receptor subfamily 1 group I member 2 (Homo sapiens, UniProt O75469).
T3 sequence (O75469 whole entry): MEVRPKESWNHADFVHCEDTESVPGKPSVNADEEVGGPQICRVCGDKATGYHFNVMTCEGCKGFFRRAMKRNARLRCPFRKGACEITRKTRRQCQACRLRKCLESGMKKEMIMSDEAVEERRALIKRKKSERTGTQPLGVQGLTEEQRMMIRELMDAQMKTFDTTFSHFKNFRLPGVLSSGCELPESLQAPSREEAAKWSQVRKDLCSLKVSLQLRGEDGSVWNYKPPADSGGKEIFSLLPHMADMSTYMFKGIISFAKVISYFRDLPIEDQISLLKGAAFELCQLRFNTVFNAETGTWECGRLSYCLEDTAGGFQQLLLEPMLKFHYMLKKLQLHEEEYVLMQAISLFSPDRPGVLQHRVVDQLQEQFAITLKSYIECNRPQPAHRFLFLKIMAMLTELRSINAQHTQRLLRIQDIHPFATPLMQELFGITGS
In words: Agonist activity at VP16-fused human PXR expressed in HEK293 cells after 24 hrs by luciferase reporter gene assay. It counts as cell-based. Conditions: for pEC50: read-out: EC50; for EC50: hek293. The method, boiled down:
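HEK293 cells grown in DMEM with 5% FBS and penicillin/streptomycin at 37 °C, 5% CO₂. Seeded at 20% confluence 24 h before calcium-phosphate co-transfection with 150 ng receptor expression plasmid (PXR as a VP16 fusion), 500 ng luciferase reporter and 10 ng β-gal vector. Luciferase was normalized to β-galactosidase, in triplicate transfections.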

Data set [5] addresses T4, Nuclear receptor ROR-alpha (Homo sapiens) (UniProt P35398).
T4 sequence (whole entry): T2 sequence (P35398 whole entry)
Briefly: Agonist activity at human RORalpha1 expressed in HEK293 cells after 24 hrs by luciferase reporter gene assay. It counts as cell-based.

Data set [6] deals with T5, Nuclear receptor ROR-gamma (Homo sapiens) (UniProt P51449).
T5 sequence (whole entry): T1 sequence (P51449 whole entry)
In words: Agonist activity at human RORgamma1 expressed in HEK293 cells after 24 hrs by luciferase reporter gene assay. It counts as cell-based.

For `C[Si](C)(O)c1ccc(NS(=O)(=O)c2ccccc2)cc1`, the logP in data set [1] was 2.22. Besides, the IC50 result in data set [2] and in data set [3] was “Not Active” in each case. In data set [4], the negative-log EC50 (pEC50) was 5.62.

`O=C(O)c1ccc(N(CC(F)(F)F)S(=O)(=O)c2ccccc2)cc1`: the IC50 result in data set [2] and in data set [3] was “Not Active” throughout. Besides, in data set [4], the EC50 entry is “Not Active”.

In the case of `CC(C)(O)c1ccc(N(CC(F)(F)F)S(=O)(=O)c2ccccc2)cc1`, the negative-log IC50 (pIC50) in data set [2] was < 4.52. For the same compound, the IC50 result in data set [3] is reported as “Not Active”. Moreover, the EC50 result in data set [4] was “Not Active”.

As to `C[Si](C)(O)c1ccc(N(CCc2ccccc2)S(=O)(=O)c2ccccc2)cc1`, the logP in data set [1] was 4.32. For the same compound, the negative logarithm of the IC50 (pIC50) in data set [2] and in data set [3] was < 4.52 each time. Further, the pEC50 in data set [4] is 4.85.

Turning to `COC(=O)CN(c1ccc(C(C)(C)O)cc1)S(=O)(=O)c1ccccc1`, the logP in data set [1] worked out at 2.35. Besides, in data set [2], the pIC50 was < 4.52. For the same compound, the IC50 result in data set [3] is “Not Active”. Moreover, the EC50 entry in data set [4] is “Not Active”.

Compound `CCCCN(c1ccc([Si](C)(C)O)cc1)S(=O)(=O)c1ccccc1` had a logP in data set [1] of 4.05. Also, the pIC50 in data set [2] and in data set [3] was < 4.52 each time. In addition, the pEC50 in data set [4] was 5.19.

Turning to `C[Si](C)(O)c1ccc(N(CC(F)(F)F)S(=O)(=O)c2ccccc2)cc1`, the pIC50 in data set [2] was 4.96; in data set [3] it was < 4.52. In addition, the pEC50 in data set [4] is 6.20.

In data set [1], `C[Si](C)(O)c1ccc(N(Cc2ccccc2)S(=O)(=O)c2ccccc2)cc1` registered a logP of 3.92. Further, the pIC50 in data set [2] and in data set [3] was < 4.52 each time. Also, the pEC50 in data set [4] was 5.49.

Consider `CN(c1ccc([Si](C)(C)O)cc1)S(=O)(=O)c1ccccc1`, for which the Activity amounted to 53% in data set [5] and 54% in data set [6]. Further, the logP in data set [1] amounted to 2.9. Besides, the pEC50 in data set [4] is 5.47.

In turn, `COCCN(c1ccc([Si](C)(C)O)cc1)S(=O)(=O)c1ccccc1` registered a logP in data set [1] of 2.81. Moreover, the IC50 result in data set [2] and in data set [3] was “Not Active” each time. Besides, the pEC50 in data set [4] is 5.38.

`COC(=O)CN(c1ccc([Si](C)(C)O)cc1)S(=O)(=O)c1ccccc1` gave a log partition coefficient (logP) in data set [1] of 2.79. Moreover, the IC50 entry in data set [2] and in data set [3] was “Not Active” each time. Also, the pEC50 in data set [4] is 5.85.

On to `CCN(c1ccc([Si](C)(C)O)cc1)S(=O)(=O)c1ccccc1`, for which, in data set [1], the logP stood at 3.2. Further, the pIC50 in data set [2] and in data set [3] was < 4.52 in each case. In addition, the pEC50 in data set [4] was 5.72.
